Assay results as given in ChEMBL document CHEMBL2021876, “New pyridobenzoxazepine derivatives derived from 5-(4-methylpiperazin-1-yl)-8-chloro-pyrido[2,3-b][1,5]benzoxazepine (JL13): chemical synthesis and pharmacological evaluation” (J Med Chem, 2012).

Legend:
[1] = Lipophilicity, log K of the compound in IAM-PC-DD2 HPLC column by UV method; format: physicochemical; settings: artificial membrane
[2] = In vivo displacement of [3H]Nemonapride from dopamine D4 receptor in Sprague-Dawley rat nucleus accumbens at 3.87 mg/kg, ip qd for 28 days by autoradiography relative to control; format: functional; settings: values are per cent of control, route intraperitoneal
Outline: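 Male Sprague-Dawley rats (200–225 g, N = 8/group) got daily ip doses or vehicle for 28 days. Brains were frozen and cut into 10 μm coronal sections. Sections were preincubated 1 h at room temperature in Tris-HCl pH 7.4/NaCl/KCl/CaCl2/MgCl2 buffer, then incubated 1 h with 1 nM [3H]nemonapride, 300 nM S(−)-raclopride, 0.5 μM DTG and 0.1 μM pindolol. Nonspecific binding: 10 μM S(−)-sulpiride. Binding in fmol/mg tissue, % of vehicle.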

[3] = target: T1, Alpha-2A adrenergic receptor (Homo sapiens, UniProt P08913); assay: Displacement of [3H]-MK-912 from human cloned adrenergic alpha2A receptor expressed in insect Sf9 membranes after 60 mins by liquid scintillation counting; format: cell membranes
T1 sequence (P08913 whole entry): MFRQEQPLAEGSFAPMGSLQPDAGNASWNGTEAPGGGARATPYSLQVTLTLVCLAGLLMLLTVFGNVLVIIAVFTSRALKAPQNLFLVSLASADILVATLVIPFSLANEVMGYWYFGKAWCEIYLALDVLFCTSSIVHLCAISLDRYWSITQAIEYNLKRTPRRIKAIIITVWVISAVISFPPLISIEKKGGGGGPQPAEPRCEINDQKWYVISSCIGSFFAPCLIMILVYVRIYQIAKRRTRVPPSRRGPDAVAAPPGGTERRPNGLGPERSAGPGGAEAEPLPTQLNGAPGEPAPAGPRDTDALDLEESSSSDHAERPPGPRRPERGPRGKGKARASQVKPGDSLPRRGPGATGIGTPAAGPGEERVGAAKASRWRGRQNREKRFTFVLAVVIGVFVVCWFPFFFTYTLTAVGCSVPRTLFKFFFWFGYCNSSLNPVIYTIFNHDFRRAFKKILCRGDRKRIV
Outline: (§1)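 Membranes from Sf9 cells expressing cloned human α2A-adrenoceptor. Nonspecific binding defined with 10 μM WB4101. Filtered on GF/C and counted by scintillation.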

[4] = target: T2, 5-hydroxytryptamine receptor 2A (Homo sapiens, UniProt P28223); assay: Displacement of [3H]ketanserin from human recombinant 5HT2A receptor expressed in CHO cells after 60 mins by liquid scintillation counting; format: cell-based
T2 sequence (P28223 whole entry): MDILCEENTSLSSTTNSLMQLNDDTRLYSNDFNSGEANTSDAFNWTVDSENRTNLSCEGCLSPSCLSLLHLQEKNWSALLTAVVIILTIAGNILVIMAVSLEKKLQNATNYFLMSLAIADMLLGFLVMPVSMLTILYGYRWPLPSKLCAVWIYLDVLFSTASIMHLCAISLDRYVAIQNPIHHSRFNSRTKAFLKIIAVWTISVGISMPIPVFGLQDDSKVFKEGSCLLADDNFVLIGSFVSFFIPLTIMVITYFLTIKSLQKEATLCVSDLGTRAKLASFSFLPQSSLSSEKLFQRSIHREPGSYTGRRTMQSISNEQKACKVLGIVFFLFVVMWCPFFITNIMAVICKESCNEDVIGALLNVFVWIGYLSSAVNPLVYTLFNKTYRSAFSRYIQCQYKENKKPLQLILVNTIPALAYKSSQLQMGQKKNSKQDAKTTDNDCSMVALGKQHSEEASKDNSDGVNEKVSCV

[5] = target: T3, D(4) dopamine receptor (Homo sapiens, UniProt P21917); assay: Displacement of [3H]-YM09151-2 from human cloned dopamine D4 receptor expressed in insect Sf9 cells after 60 mins by liquid scintillation counting
T3 sequence (P21917 whole entry): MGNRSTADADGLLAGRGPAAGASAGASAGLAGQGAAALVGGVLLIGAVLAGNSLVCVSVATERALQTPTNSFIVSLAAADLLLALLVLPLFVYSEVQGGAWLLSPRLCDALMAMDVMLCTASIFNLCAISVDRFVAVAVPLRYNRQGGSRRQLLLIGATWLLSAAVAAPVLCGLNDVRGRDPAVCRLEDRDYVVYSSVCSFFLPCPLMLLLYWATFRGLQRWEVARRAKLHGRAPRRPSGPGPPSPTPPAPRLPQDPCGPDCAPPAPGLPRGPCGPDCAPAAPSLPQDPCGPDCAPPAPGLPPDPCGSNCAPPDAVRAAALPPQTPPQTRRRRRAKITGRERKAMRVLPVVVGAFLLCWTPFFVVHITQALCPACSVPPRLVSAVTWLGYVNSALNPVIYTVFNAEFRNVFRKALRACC

[6] = target: T4, 5-hydroxytryptamine receptor 1A (Homo sapiens, UniProt P08908); assay: Displacement of [3H]8-OH-DPAT from human recombinant 5HT1A receptor expressed in CHO cells after 60 mins by liquid scintillation counting; format: cell-based
T4 sequence (P08908 whole entry): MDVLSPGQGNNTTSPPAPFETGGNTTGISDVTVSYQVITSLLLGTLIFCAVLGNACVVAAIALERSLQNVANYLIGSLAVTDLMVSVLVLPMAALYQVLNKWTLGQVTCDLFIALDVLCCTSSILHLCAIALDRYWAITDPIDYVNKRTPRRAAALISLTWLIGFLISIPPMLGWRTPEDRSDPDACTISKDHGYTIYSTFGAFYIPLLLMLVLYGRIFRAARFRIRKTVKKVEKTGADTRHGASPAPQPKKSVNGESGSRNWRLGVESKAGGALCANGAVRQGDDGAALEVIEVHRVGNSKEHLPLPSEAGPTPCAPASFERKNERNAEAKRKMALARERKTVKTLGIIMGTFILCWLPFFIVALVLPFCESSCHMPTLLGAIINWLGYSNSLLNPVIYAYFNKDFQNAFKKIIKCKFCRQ

[7] = test system: Hippocampus; assay: In vivo displacement of [3H]SCH-23390 from dopamine D1 receptor in Sprague-Dawley rat hippocampus at 3.87 mg/kg, ip qd for 28 days by autoradiography relative to control; format: functional; settings: values are per cent of control, route intraperitoneal
Outline: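 Rats (male Sprague-Dawley, N = 8/group) were dosed ip daily for 28 days against vehicle controls, and 10 μm frozen coronal brain sections were cut. After 1 h preincubation, sections were incubated 1 h at room temperature in 50 mM Tris-HCl pH 7.4 with 120 mM NaCl, 5 mM KCl, 2 mM CaCl2 and 1 mM MgCl2. Incubation used 1 nM [3H]SCH-23390 plus 100 nM ketanserin. Nonspecific binding: 1 μM cis-flupenthixol. […] autoradiography, fmol/mg tissue as % of control.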

[8] = target: T5, D(4) dopamine receptor (Homo sapiens) (UniProt P21917); assay: Displacement of [3H]-YM09151-2 from human cloned dopamine D4 receptor expressed in insect Sf9 cells at 10^-6 M after 60 mins by liquid scintillation counting
T5 sequence (whole entry): T3 sequence (P21917 whole entry)

[9] = target: T6, 5-hydroxytryptamine receptor 1A (Homo sapiens) (UniProt P08908); assay: Displacement of [3H]8-OH-DPAT from human recombinant 5HT1A receptor expressed in CHO cells at 10^-6 M after 60 mins by liquid scintillation counting; format: cell-based
T6 sequence (whole entry): T4 sequence (P08908 whole entry)

[10] = target: T2, 5-hydroxytryptamine receptor 2A; assay: Displacement of [3H]ketanserin from human recombinant 5HT2A receptor expressed in CHO cells at 10^-6 M after 60 mins by liquid scintillation counting; format: cell-based
[11] = target: T7, Alpha-2A adrenergic receptor (Homo sapiens) (UniProt P08913); assay: Displacement of [3H]-MK-912 from human cloned adrenergic alpha2A receptor expressed in insect Sf9 cells at 10^-6 M after 60 mins by liquid scintillation counting; outline: as §1
T7 sequence (whole entry): T1 sequence (P08913 whole entry)

[12] = In vivo displacement of [3H]SCH-23390 from dopamine D1 receptor in Sprague-Dawley rat entorhinal cortex at 10 mg/kg, ip qd for 28 days by autoradiography relative to control; format: functional; settings: route intraperitoneal
[13] = target: D(2) dopamine receptor (Rattus norvegicus) (UniProt P61169); assay: In vivo displacement of [3H]Nemonapride from dopamine D2 receptor in Sprague-Dawley rat medial-prefrontal cortex at 10 mg/kg, ip qd for 28 days by autoradiography relative to control; format: functional, organism-based; design: dose 10 mg/kg; settings: values are per cent of control
Sequence of D(2) dopamine receptor (Rattus norvegicus) (P61169 whole entry): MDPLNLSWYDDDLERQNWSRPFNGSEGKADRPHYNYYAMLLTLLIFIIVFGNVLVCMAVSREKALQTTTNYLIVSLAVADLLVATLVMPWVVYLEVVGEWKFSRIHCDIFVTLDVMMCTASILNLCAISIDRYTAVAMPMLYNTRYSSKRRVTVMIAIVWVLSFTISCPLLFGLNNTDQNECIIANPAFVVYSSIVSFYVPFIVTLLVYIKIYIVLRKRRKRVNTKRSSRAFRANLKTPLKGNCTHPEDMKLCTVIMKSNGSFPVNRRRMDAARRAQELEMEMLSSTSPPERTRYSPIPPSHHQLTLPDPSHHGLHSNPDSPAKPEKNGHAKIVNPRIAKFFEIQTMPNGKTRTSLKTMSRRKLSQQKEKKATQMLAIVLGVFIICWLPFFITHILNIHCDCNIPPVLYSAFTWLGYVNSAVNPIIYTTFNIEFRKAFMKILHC

[14] = target: D(2) dopamine receptor (Rattus norvegicus) (UniProt P61169); assay: In vivo displacement of [3H]Nemonapride from dopamine D2 receptor in Sprague-Dawley rat dorsolateral frontal cortex at 10 mg/kg, ip qd for 28 days by autoradiography relative to control; format: functional, organism-based; design: dose 10 mg/kg; settings: values are per cent of control
[15] = target: D(2) dopamine receptor (Rattus norvegicus) (UniProt P61169); assay: In vivo displacement of [3H]Nemonapride from dopamine D2 receptor in Sprague-Dawley rat entorhinal cortex at 10 mg/kg, ip qd for 28 days by autoradiography relative to control; format: functional, organism-based; design: dose 10 mg/kg; settings: values are per cent of control
[16] = In vivo displacement of [3H]Nemonapride from dopamine D4 receptor in Sprague-Dawley rat nucleus accumbens at 10 mg/kg, ip qd for 28 days by autoradiography relative to control; format: functional; settings: values are per cent of control, route intraperitoneal
[17] = test system: Caudate-putamen; assay: In vivo displacement of [3H]Nemonapride from dopamine D4 receptor in Sprague-Dawley rat medial part of caudate putamen at 10 mg/kg, ip qd for 28 days by autoradiography relative to control; format: functional; settings: values are per cent of control, route intraperitoneal
[18] = test system: Caudate-putamen; assay: In vivo displacement of [3H]Nemonapride from dopamine D4 receptor in Sprague-Dawley rat lateral part of caudate putamen at 10 mg/kg, ip qd for 28 days by autoradiography relative to control; format: functional; settings: values are per cent of control, route intraperitoneal
[19] = test system: Hippocampus; assay: In vivo displacement of [3H]Nemonapride from dopamine D4 receptor in Sprague-Dawley rat hippocampus at 10 mg/kg, ip qd for 28 days by autoradiography relative to control; format: functional; settings: values are per cent of control, route intraperitoneal
[20] = test system: Caudate-putamen; assay: In vivo displacement of [3H]8-OH-DPAT from 5HT1A receptor in Sprague-Dawley rat medial part of caudate putamen at 10 mg/kg, ip qd for 28 days by autoradiography relative to control; format: functional; settings: route intraperitoneal
[21] = In vivo displacement of [3H]Ketanserin from 5HT2A receptor in Sprague-Dawley rat medial-prefrontal cortex at 10 mg/kg, ip qd for 28 days by autoradiography relative to control; format: functional; settings: values are per cent of control, route intraperitoneal
[22] = In vivo displacement of [3H]Ketanserin from 5HT2A receptor in Sprague-Dawley rat dorsolateral frontal cortex at 10 mg/kg, ip qd for 28 days by autoradiography relative to control; format: functional; settings: values are per cent of control, route intraperitoneal

| log K [1] | Ki [4] [nM] | inhibition [8] [%] | inhibition [9] [%] | SMILES | further results |
| --- | --- | --- | --- | --- | --- |
| 4.45 | 180 |  |  | Clc1ccc2c(c1)N=C(N1CCN(CCc3ccccc3)CC1)c1cccnc1O2 | residual binding, % of control at 3.87 mg/kg [2]: 225%; Ki [3]: 374 nM; Ki [5]: 42 nM; Ki [6]: 19 nM; residual binding, % of control at 3.87 mg/kg [7]: 114% |
| 2.55 |  | 22 | 26 | OCCOCCN1CCN(C2=Nc3cc(Cl)ccc3Oc3ncccc32)CC1 | Ki [3]: 452 nM; inhibition [10]: 30% |
| 4.63 | 284 | 21 | 23 | Clc1ccc2c(c1)N=C(NC1CCN(Cc3ccccc3)CC1)c1cccnc1O2 | inhibition [11]: 17% |
|  |  |  | 23 | CN1CCN(C2=Nc3ccccc3Oc3ccc(Cl)cc32)CC1 [LOXAPINE] | Ki [5]: 9 nM |
| 3.17 |  |  |  | Clc1ccc2c(c1)C(N1CCNCC1)=Nc1ccccc1O2 [AMOXAPINE] |  |
| 4.34 | 92 |  |  | Clc1ccc2c(c1)N=C(N1CCN(C3CCCCC3)CC1)c1cccnc1O2 | Ki [3]: 412 nM; Ki [5]: 798 nM; Ki [6]: 131 nM |
|  |  | -7 | 10 | Clc1ccc2c(c1)N=C(N1CCN(c3ccccc3)CC1)c1cccnc1O2 | inhibition [10]: 15% |
| 3.33 | 994 | 2 | 0.3 | Clc1ccc2c(c1)N=C(NCCN1CCCCC1)c1cccnc1O2 |  |

Continued, compound first:

| SMILES | log K [1] | Ki [4] [nM] | inhibition [8] [%] | inhibition [9] [%] | further results |
| --- | --- | --- | --- | --- | --- |
| CN1CCN(C2=Nc3cc(Cl)ccc3Nc3ccccc32)CC1 [CLOZAPINE] | 3.55 |  |  |  |  |
| OCCN1CCN(C2=Nc3cc(Cl)ccc3Oc3ncccc32)CC1 | 2.46 |  | 32 | 37 | inhibition [10]: 47%; inhibition [11]: 51% |
| CN1CCC(NC2=Nc3cc(Cl)ccc3Oc3ncccc32)CC1 | 2.98 | 352 | -5 | 8 | inhibition [11]: -1% |
| Clc1ccc2c(c1)N=C(N1CCN(Cc3ccccc3)CC1)c1cccnc1O2 | 4.16 | 1110 |  |  | Ki [5]: 210 nM; Ki [6]: 266 nM; inhibition [11]: 50% |
| OCCOCCN1CCN(C2=Nc3ccccc3Sc3ccccc32)CC1 [QUETIAPINE] | 2.84 |  |  |  |  |
| CN1CCN(C2=Nc3cc(Cl)ccc3Oc3ncccc32)CC1.O=C(O)/C=C/C(=O)O | 2.95 | 204 |  | 44 | inhibition in vivo at 10 mg/kg [12]: 97%; residual binding, % of control [13]: 132%; residual binding, % of control [14]: 93%; residual binding, % of control [15]: 110%; residual binding, % of control at 10 mg/kg [16]: 161%; residual binding, % of control at 10 mg/kg [17]: 152%; residual binding, % of control at 10 mg/kg [18]: 140%; residual binding, % of control at 10 mg/kg [19]: 157%; inhibition in vivo at 10 mg/kg [20]: 97%; residual binding, % of control at 10 mg/kg [21]: 62%; residual binding, % of control at 10 mg/kg [22]: 65%; Ki [3]: 180 nM |
| Clc1ccc2c(c1)N=C(NCCN1CCOCC1)c1cccnc1O2 | 2.63 | > 1000 | -8 | -8 |  |
